Assay outcomes (PubChem BioAssay)
Most compounds without a hit are left out; they make up all but 0.77% or so of the library.
hIAP inh = human IAP inhibitors, primary screen, biochemical, luminescence, uHTS; 0.12% of 330,000 active; purified IAP, CDP-Star luminescence, 30 min; AID 2544, 2010; Intestinal-type alkaline phosphatase (Homo sapiens), P09923; inhibition, % at 10 µM;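 active = inhibition reaching a set limit with compound at 10 µM in the primary screen, cut at about 35% in these data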;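 also: plate controls were DMSO wells with enzyme for no effect and no-enzyme buffer wells for full effect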
Target sequence (P09923 whole entry, looked up): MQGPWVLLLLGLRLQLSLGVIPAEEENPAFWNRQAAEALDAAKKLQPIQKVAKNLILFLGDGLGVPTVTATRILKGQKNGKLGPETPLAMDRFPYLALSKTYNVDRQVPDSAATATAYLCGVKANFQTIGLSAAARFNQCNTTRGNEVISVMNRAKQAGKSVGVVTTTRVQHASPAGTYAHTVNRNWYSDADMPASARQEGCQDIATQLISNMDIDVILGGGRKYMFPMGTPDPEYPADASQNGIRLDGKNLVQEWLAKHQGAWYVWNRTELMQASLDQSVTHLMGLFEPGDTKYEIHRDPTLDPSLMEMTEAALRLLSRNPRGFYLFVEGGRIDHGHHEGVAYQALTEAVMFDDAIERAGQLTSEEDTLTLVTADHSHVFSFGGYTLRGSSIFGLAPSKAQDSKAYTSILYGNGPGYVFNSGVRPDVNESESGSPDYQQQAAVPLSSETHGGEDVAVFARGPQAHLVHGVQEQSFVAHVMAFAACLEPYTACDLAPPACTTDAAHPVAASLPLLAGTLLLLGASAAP
hIAP activ = human IAP activators, primary screen, biochemical, luminescence, uHTS. Intestinal-type alkaline phosphatase (Homo sapiens), P09923. purified human IAP, CDP-Star luminescence, 30 min; active compounds read high; 1 = vehicle-only enzyme, 0 = enzyme-free background. activation factor at 10 µM. 0.16% of 330,000 active. AID 2524, 2010;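 active = activation factor of the enzyme at least 2-fold when tested at 20 µM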
mIAP inh = inhibitors of mouse IAP, primary screen, biochemical, luminescence, uHTS; purified mouse IAP, CDP-Star luminescence, 30 min; intestinal alkaline phosphatase [Mus musculus]; AID 2806, 2010; 0.2% of 330,000 active; inhibition, % at 10 µM;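 active = inhibition of at least 40% at 10 µM in the primary screen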;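 also: plate controls were DMSO with enzyme for no effect and no enzyme wells for full effect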
bIAP inhibitor = bovine intestinal alkaline phosphatase inhibitors, primary screen, selectivity assay for TNAP inhibitor project, biochemical, bovine IAP, CDP-star luminescence | alkaline phosphatase, intestinal [Bos taurus] | inhibition, % at 20 µM | 190,000 tested, under 10 active | AID 1019, 2008 | purified bovine IAP, 30 min;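 active = over 50% inhibition of intestinal alkaline phosphatase at 20 µM in the single-dose screen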
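System: Purified bovine intestinal alkaline phosphatase (IAP) enzyme | Input: IAP diluted 1/65,000,000 in the well | Also added: CDP-star chemiluminescent phosphatase substrate, 30 µM final | Dosing: 20 µM single dose | Times: Enzyme reaction for 30 min at room temperature | Detection: Luminescence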
bIAP act = bovine intestinal alkaline phosphatase activators, primary screen, biochemical, bovine IAP, CDP-star luminescence; purified bovine IAP, 30 min; active compounds read high; fold of DMSO-control signal, blank-subtracted; activation factor at 20 µM; 0.17% of 200,000 active; AID 1016, 2008; alkaline phosphatase, intestinal [Bos taurus];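 active = activation factor of 2 or more at 20 µM, a signal rise over negative controls twice the positive control's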
mIAP act = activators of mouse IAP, primary screen, biochemical, luminescence, uHTS; activation factor at 10 µM; 0.24% of 330,000 active; muIAP, CDP-Star luminescence, 30 min; active compounds read high; 1 = vehicle-only enzyme signal, 0 = enzyme-free wells;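 active = activation factor of at least 2 at 20 µM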
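System: Mouse IAP enzyme | Also added: CDP-Star substrate | Dosing: Compounds dispensed in DMSO | Schedule: 30 min enzyme-substrate-compound incubation at room temperature | Technique: Chemiluminescence readout | Control set: DMSO-only wells and no-enzyme negative control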
hIAP act confirm = human IAP activators, confirmation, biochemical, luminescence, single concentration, uHTS hits; 10% of 880 active; shares compounds with hIAP activ; purified IAP, CDP-Star luminescence, 30 min; active compounds read low; activation (%Activity, negative = activation), % at 8.3 µM;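 active = at least twofold enzyme activation in any of six single-dose repeats, which the averaged readout prints as negative percent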
The depositor's hits bear a star.

How did O=C(NNC(=O)c1ncc(Cl)c(Cl)c1Cl)c1ccc(F)cc1 do in these assays?
hIAP inh: -116; hIAP activ: 2.2*; mIAP inh: 11; mIAP act: 0.89; hIAP act confirm: -2

How did CC(C)(C)OC(=O)NCCCCCNC(=O)c1[nH]cnc1C(=O)Nc1ccon1 do in these assays?
hIAP inh: -105; hIAP activ: 2*; mIAP inh: 11; mIAP act: 0.89; hIAP act confirm: 9

Results for C/C(CC(=O)Nc1ccc2ccccc2c1)=N\NC(=O)c1cnccn1 ?
hIAP inh: -9; hIAP activ: 1.1; mIAP inh: 6; bIAP inhibitor: 14; bIAP act: 0.9; mIAP act: 0.94

How did C1CCC(Nc2nc3nonc3nc2N2CCSCC2)C1 do in these assays?
hIAP inh: 37*; hIAP activ: 0.63; mIAP inh: -3; bIAP inhibitor: -9; bIAP act: 1.1; mIAP act: 1; hIAP act confirm: -3

Results for N#Cc1c(-c2ccccc2)nc(N2CCOCC2)[nH]c1=O ?
hIAP inh: 38*; hIAP activ: 0.62; mIAP inh: -4; bIAP inhibitor: 8; bIAP act: 0.9; mIAP act: 1; hIAP act confirm: 28

What do the screens show for `COc1cc(CSc2ncn[nH]2)c(OC)cc1CSc1ncn[nH]1`?
hIAP inh: -172; hIAP activ: 2.7*; mIAP inh: 12; bIAP inhibitor: -20; bIAP act: 1.2; mIAP act: 0.88; hIAP act confirm: -12

What do the screens show for `C=CCn1c(CNS(=O)(=O)c2ccc(Cl)cc2)n[nH]c1=S`?
hIAP inh: 42*; hIAP activ: 0.58; mIAP inh: 16; mIAP act: 0.83; hIAP act confirm: -26

What do the screens show for `Nc1nc(SCC(=O)N2CCCc3ccccc32)n(-c2ccccc2)n1`?
hIAP inh: 6; hIAP activ: 0.94; mIAP inh: -2; bIAP inhibitor: -3; bIAP act: 1; mIAP act: 1

How did O=C1c2ccccc2C(=O)C1c1ccc(O)cc1 do in these assays?
hIAP inh: -30; hIAP activ: 1.3; mIAP inh: 8; bIAP inhibitor: 9; bIAP act: 0.9; mIAP act: 0.92

What do the screens show for `CC(C)N(Cc1ccccc1)C(=O)CN1C(=O)NC2(CCCC2)C1=O`?
hIAP inh: 7; hIAP activ: 0.93; mIAP inh: 1; mIAP act: 0.99

Results for Cc1ccc(S(=O)(=O)N2CCN(CC(=O)Nc3ccc4c(c3)CCC4)CC2)cc1C ?
hIAP inh: -9; hIAP activ: 1.1; mIAP inh: -19; bIAP inhibitor: -2; bIAP act: 1; mIAP act: 1.2

Results for CCCCC#Cc1cncc(C(=O)N/N=C/c2cccc(OC)c2)c1 ?
hIAP inh: 40*; hIAP activ: 0.6; mIAP inh: 4; mIAP act: 0.96; hIAP act confirm: -37

What do the screens show for `Cc1ccc(C(=O)NNC(=O)c2n[nH]c(=O)c3ccccc23)cc1C`?
hIAP inh: -118; hIAP activ: 2.2*; mIAP inh: 16; mIAP act: 0.84; hIAP act confirm: -41

What do the screens show for `COc1ccc(C(=O)C[n+]2cn(C(F)F)c3ccccc32)c(F)c1`?
hIAP inh: 8; hIAP activ: 0.92; mIAP inh: 11; bIAP inhibitor: 4; bIAP act: 1; mIAP act: 0.89

Results for COc1cc(CN(C)CC2CCCN(CCc3cccc(C(F)(F)F)c3)C2)ccc1O (stereo not drawn) ?
hIAP inh: -42; hIAP activ: 1.4; mIAP inh: 2; mIAP act: 0.98

Results for CS(=O)(=O)c1ccc(C(=O)NNC(=O)c2cc(-c3ccccc3)n[nH]2)cc1 ?
hIAP inh: 51*; hIAP activ: 0.49; mIAP inh: 26; mIAP act: 0.74; hIAP act confirm: 7

How did Cc1ccc(NS(=O)(=O)c2c(C)[nH]c(C)c2C(=O)N2CCCCC2)cc1Cl do in these assays?
hIAP inh: 3; hIAP activ: 0.97; mIAP inh: 2; mIAP act: 0.98

Results for O=C(C1CC1)N1CCc2cc(S(=O)(=O)NCc3ccccc3)ccc21 ?
hIAP inh: 3; hIAP activ: 0.97; mIAP inh: 3; mIAP act: 0.97

What do the screens show for `COc1ccc(NC(=O)/C(C#N)=C\c2cc(C)n(-c3ccc4c(c3)OCO4)c2C)cc1`?
hIAP inh: -108; hIAP activ: 2.1*; mIAP inh: 14; bIAP inhibitor: 9; bIAP act: 0.9; mIAP act: 0.86; hIAP act confirm: -56

How did Cc1cc(C(=O)N2CCCC(Nc3ccccc3)C2)c2ccc(F)cc2n1 (stereo not drawn) do in these assays?
hIAP inh: 13; hIAP activ: 0.87; mIAP inh: 4; mIAP act: 0.96

What do the screens show for `Cc1ccc(S(=O)(=O)N2CCN(c3ncnc4sccc34)CC2)cc1`?
hIAP inh: 10; hIAP activ: 0.9; mIAP inh: 10; mIAP act: 0.9

How did COc1ccccc1N1CCN(C(=O)CSc2nnc(C)n2C2CC2)CC1 do in these assays?
hIAP inh: 9; hIAP activ: 0.91; mIAP inh: -6; mIAP act: 1.1

How did COc1ccccc1NC(=S)NCCSc1ccc(C)cc1 do in these assays?
hIAP inh: -17; hIAP activ: 1.2; mIAP inh: -49; bIAP inhibitor: 6; bIAP act: 0.9; mIAP act: 1.5

How did CCCn1c(=O)c(C(=O)NNC(=O)c2ccc(Cl)cc2Cl)c(O)c2ccccc21 do in these assays?
hIAP inh: -195; hIAP activ: 2.9*; mIAP inh: 3; mIAP act: 0.97; hIAP act confirm: -68

Results for CN(Cc1ccccc1)C(=O)Nc1ccc(Cl)cc1 ?
hIAP inh: -102; hIAP activ: 2*; mIAP inh: -4; mIAP act: 1; hIAP act confirm: -59*
